ATG4B inhibitor – ATG4B (human) cysteine protease inhibition. ATG4B cleavage of LC3-PLA2, NBD-HPC fluorescence, 1 h. inhibition, % at 8.33 µM. hit rate 0.51% among 340,000. AID 504462; in the data active means inhibition above about 40%
UCH37 inh – inhibitors of human deubiquitinating enzyme UCH37 | purified proteasome/UCH37, Ub-AMC cleavage fluorescence | hit rate 0.33% among 330,000 | Q9Y5K5 | inhibition, % (no concentration beside the values);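 active means mean inhibition over replicate wells above about 20%, limit read from the data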
Target sequence (Q9Y5K5 whole entry, looked up): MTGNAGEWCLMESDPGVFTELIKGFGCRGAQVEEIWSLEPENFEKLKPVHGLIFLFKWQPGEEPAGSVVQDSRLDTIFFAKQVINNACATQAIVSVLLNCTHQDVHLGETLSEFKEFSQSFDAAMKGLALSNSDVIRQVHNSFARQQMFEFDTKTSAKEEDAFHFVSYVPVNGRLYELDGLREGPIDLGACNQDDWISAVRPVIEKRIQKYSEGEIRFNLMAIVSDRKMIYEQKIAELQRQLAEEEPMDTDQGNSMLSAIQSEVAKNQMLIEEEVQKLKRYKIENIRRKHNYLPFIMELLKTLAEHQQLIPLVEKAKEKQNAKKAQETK
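Material: Human UCH37 enzyme supplied as purified proteasome complex | Schedule: 30 min preincubation with enzyme, 25 min cleavage at room temperature | Detection: AMC fluorescence 355/460 nm | Measure: % inhibition of Ub-AMC cleavage fluorescence | Controls: Wells without proteasome as full block, compound-free enzyme plus substrate as uninhibited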
Rin1 Abl inh – inhibitors of human Rin1-Abl protein interaction. P00519+Q13671. hit rate 0.4% among 360,000. inhibition, % at 7.35 µM. AID 588664. TR-FRET Rin1/Abl binding, biochemical; in the data active means inhibition above about 5%, passing the limit was not always enough
TbMetRS inhib – blocks T. brucei methionyl-tRNA synthetase activity. purified T. brucei MetRS, ATP depletion, Kinase-Glo luminescence. inhibition, % at 11.9 µM. hit rate 0.4% among 360,000. AID 624268;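 active means inhibition above a per-plate cutoff of the control wells' mean inhibition plus 3 SD, cut at about 5.5% in these data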
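technique = Kinase-Glo luminescence, ATP depletion format | system = purified MetRS (methionyl-tRNA synthetase) enzyme from Trypanosoma brucei | timing = 15 min preincubation, 2 h reaction, all 25 °C | evaluation = percent inhibition versus plate control medians | dosing = single dose, 11.9 µM final nominal, 0.9% final DMSO | also added = substrates ATP, L-methionine and bulk Escherichia coli tRNA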
Numbers stand for hits; i = inactive; nt = no result given. In the library only some 1.4% were active in any assay of this set; here they are far more common.

SMILES | ATG4B inhibitor | UCH37 inh | Rin1 Abl inh | TbMetRS inhib
COc1ccc(C2SCC(=O)N2CCCN(C)C)cc1 (stereo not given) | i | 34 | i | i
CCCCCCCCCc1conc1C(=O)/C=C/c1ccco1 | nt | nt | nt | i
O=c1ccc2cc3c([nH]c4ccc(Br)cc43)oc-2c1O | nt | i | 37 | i
O=C(Nc1ccccc1)c1ccccc1NS(=O)(=O)c1ccc(Cl)s1 | i | i | i | i
Cc1cccc(NS(=O)(=O)c2cc(C(=O)NCCC3=CCCCC3)ccc2Cl)c1 | i | 21 | i | i
CN(Cc1ccccc1)C(=O)c1[nH]cnc1C(=O)N[C@@H](Cc1ccccc1)C(=O)OC(C)(C)C | i | 35 | i | i
COC(CN(C(=O)CCl)C(C(=O)NC1CCCC(C)C1C)c1ccc(C)cc1)OC (stereo not given) | i | 22 | i | i
Cc1c(NC(C)C)c(=O)n(-c2ccccc2)n1C | i | i | i | i
CC(OC(=O)/C(C#N)=C/c1ccc(N(C)C)cc1)C(=O)NCc1ccco1 (stereo not given) | nt | nt | i | i
N#CCSc1nnc(Cc2cccc3ccccc23)n1C1CCCCC1 | i | i | i | i
CCCc1cc2c(=O)c(-c3ccccn3)c(C)oc2cc1O | i | i | i | i
CC(C)(C)N1C(=O)[C@H]2[C@@H](c3ccc(Br)cc3)N3C(=O)N(c4ccccc4)C(=O)[C@@]3(Cc3ccccc3)[C@H]2C1=O | i | 27 | i | i
O=C(NN=C/C=C/c1ccco1)c1cnccn1 | nt | 25 | nt | nt
CC(C)(C)OC(=O)[C@H](Cc1ccccc1)NC(=O)c1nc[nH]c1C(=O)NCc1ccccc1 | i | i | i | i
Cc1ccc(C)c(OCCn2ccnc2)c1 | i | i | 10 | i
O=C(/C(=N/N=C/c1ccc(O)c(O)c1O)c1ccccc1)c1ccccc1 | i | nt | 12 | i
CCOC(=O)N1CCC(N2C(=O)c3ccccc3C2Nc2cc(OC)c(OC)c(OC)c2)CC1 (stereo not given) | i | i | i | i
COc1cccc(C=NNC(=O)c2cc3cc([N+](=O)[O-])ccc3s2)c1O | nt | 24 | nt | nt
CCOC(=O)C1CCN(C2=C(NS(=O)(=O)c3ccc(Br)cc3)C(=O)c3ccccc3C2=O)CC1 | i | 23 | i | i
C#CCOCCOCCOCCNc1nc(N2CCN(C(=O)CCCCCCCCCCNC(=O)Cn3cc(CCCCCN)nn3)CC2)nc(N2CCN(C(=O)CCCCCCCCCCNC(=O)Cn3cc(CCCCCN)nn3)CC2)n1 | i | nt | 13 | i
O=C1C(=Cc2ccc(Br)o2)C(=O)c2ccccc21 | 69 | i | 8.7 | i
CC(/C=C1\SC(=S)N(CCC(=O)Nc2cccc(C(=O)O)c2)C1=O)=C\c1ccccc1 | i | 22 | i | i
O=C(NNC(=O)c1cc(Br)ccc1O)c1csc(N2CCOCC2)n1 | i | nt | 10 | i
O=C(Nc1ccccc1N1CCN(c2ccc(F)cc2)CC1)c1ccccc1 | i | i | i | i
COc1ccc(CN2CCC(C(=O)Nc3ccc(Oc4cccnc4)cc3)CC2)cc1 | i | i | 8.2 | i
SMILES | ATG4B inhibitor | UCH37 inh | Rin1 Abl inh | TbMetRS inhib
C#CCOCCOCCOCCNc1nc(N2CCN(C(=O)CCCCCCCCCCNC(=O)Cn3cc(CCCCCN)nn3)CC2)nc(N2CCN(C(=O)CCCCCCCCCCNC(=O)[C@H]([C@@H](C)CC)n3cc(CCCCN=C(N)N)nn3)CC2)n1 | 49 | i | 15 | i
Cc1ccc(S(=O)(=O)NCC(=O)OCCOc2ccc(Br)cc2)cc1 | i | i | i | i
O=C(O)c1cccc(Nc2ccc([N+](=O)[O-])c3nonc23)c1 | i | 24 | i | i
Cc1[nH]c2ccccc2c1NC(=O)CN1CCN(C(=O)c2ccco2)CC1 | i | i | i | i
O=C(O)CCN1C(=O)/C(=C\c2cccc(Oc3ccccc3)c2)SC1=S | i | 21 | i | i
NC(N)=N/N=C(\N=Nc1ccccc1)c1cccc2cccnc12 | i | nt | i | i
O=c1[nH]c(/C=C\c2ccc(O)c(Cl)c2)nc(O)c1[N+](=O)[O-] | i | 21 | i | i
CC(C)n1cc(C(=O)N2CCCC(Nc3ccc(F)c(F)c3)C2)cn1 (stereo not given) | i | i | i | i
CC(C)(C)OC(=O)N1CCC(NC(=O)c2nc[nH]c2C(=O)N2CCc3ccccc3C2)CC1 | i | 29 | i | i
COc1ccc(S(=O)(=O)NCCOc2cccc3cccnc23)cc1OC | i | i | i | i
NCC1CCN(c2nc3ccccc3c3c2CCCC3)CC1 | i | nt | i | i
Fc1ccc(CNC(=S)NC2CCCCCC2)cc1 | 44 | i | i | i
NC(=O)c1ccccc1N | i | i | i | i
CC1(C)CC2CC(C)(CN2C(=O)c2cc(-c3ccccc3)on2)C1 (stereo not given) | i | i | i | i
O=c1[nH]c(/C=C\c2cccs2)nc(O)c1[N+](=O)[O-] | i | 21 | i | i
CCOC(=O)N1CCC(N2C(=O)c3ccccc3C2Nc2ccc(S(=O)(=O)N3CCOCC3)cc2)CC1 (stereo not given) | i | i | 14 | i
COC1=CC2(O)CCCC2=CC1=O (stereo not given) | i | 30 | i | i
C#CCOCCOCCOCCNc1nc(N2CCN(C(=O)CCCCCCCCCCNC(=O)[C@H]([C@@H](C)CC)n3cc(CCCCN=C(N)N)nn3)CC2)nc(N2CCN(C(=O)CCCCCCCCCCNC(=O)[C@H](CO)n3cc(CCCCCN)nn3)CC2)n1 | 54 | i | i | i
C#CCOCCOCCOCCNc1nc(N2CCN(C(=O)CCCCCCCCCCNC(=O)[C@H]([C@@H](C)CC)n3cc(CCCCCN)nn3)CC2)nc(N2CCN(C(=O)CCCCCCCCCCNC(=O)[C@H]([C@@H](C)CC)n3cc(CCCCN=C(N)N)nn3)CC2)n1 | nt | i | i | i
C/C(C/C(C)=C1/SC(=S)NC1=O)=C1\SC(=S)NC1=O | 68 | i | i | i
COc1ccc(/C=C2/SC(=S)N(CCC(=O)O)C2=O)cc1 | i | i | i | i
O=C(O)CCN1C(=O)/C(=C\c2ccc(-c3nc4ccccc4s3)o2)SC1=S | i | 92 | i | i
CCn1c(C)cc2c(c1=O)C(c1ccncc1)C(C#N)=C(N)O2 (stereo not given) | i | i | i | i
CCN(CC)C(=O)c1[nH]cnc1C(=O)N[C@@H](C)C(=O)OC(C)(C)C | i | 32 | i | i
COc1cc(C=NNc2ccccc2[N+](=O)[O-])cc(OC)c1O | nt | i | nt | nt
SMILES | ATG4B inhibitor | UCH37 inh | Rin1 Abl inh | TbMetRS inhib
COc1cccc(CN2CCC2(C)C(=O)Nc2cccc3cccnc23)c1F (stereo not given) | nt | nt | i | i
Oc1ccc(-c2[nH]ncc2-c2ccc(Br)cc2)c(O)c1 | i | i | i | i
COc1cccc(Cn2c(Oc3cccc(C)c3)nc3c2c(=O)n(C)c(=O)n3C)c1 | i | i | i | i
O=c1[nH]cc(S(=O)(=O)N2CCOCC2)c(=O)[nH]1 | i | i | i | i
O=C(NNC1CC(=O)N(c2ccccc2)C1=O)c1ccc(COc2ccccc2Cl)o1 (stereo not given) | i | i | i | i
O=C(CSc1ccc(-c2nc3ccccc3[nH]2)cn1)Nc1ccc2c(c1)OCCO2 | i | i | i | i
Cc1cccc(C(=O)NC2CCCc3ccccc32)c1 (stereo not given) | nt | i | nt | nt

Bioassay records (PubChem BioAssay)
